The list is not random: actives were taken first. Their share in the collection is about 1.2%.
TPT1 inhibitor: inhibitors of Candida albicans tRNA 2'-phosphotransferase TPT1. inhibition, % at 5 µM. actives 0.81% (n = 300,000). recombinant caTPT1, FP RNA substrate dephosphorylation;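 active means inhibition above the mean of all tested compounds plus 3 SD, set per screening campaign, cut at about 24% in these data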;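 further: plate controls were DMSO alone for no effect and ferristatin control at 100 nM for full effect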
HNF4A DNA FP: change in binding of human HNF4 alpha to DNA. P41235. HNF4a-FITC DNA binding, fluorescence polarization, 1 h. activity change, % at 10 µM. actives 0.3% (n = 360,000); in the data active means activity change above about 30%, passing the limit was not always enough
Target sequence (P41235 whole entry, looked up): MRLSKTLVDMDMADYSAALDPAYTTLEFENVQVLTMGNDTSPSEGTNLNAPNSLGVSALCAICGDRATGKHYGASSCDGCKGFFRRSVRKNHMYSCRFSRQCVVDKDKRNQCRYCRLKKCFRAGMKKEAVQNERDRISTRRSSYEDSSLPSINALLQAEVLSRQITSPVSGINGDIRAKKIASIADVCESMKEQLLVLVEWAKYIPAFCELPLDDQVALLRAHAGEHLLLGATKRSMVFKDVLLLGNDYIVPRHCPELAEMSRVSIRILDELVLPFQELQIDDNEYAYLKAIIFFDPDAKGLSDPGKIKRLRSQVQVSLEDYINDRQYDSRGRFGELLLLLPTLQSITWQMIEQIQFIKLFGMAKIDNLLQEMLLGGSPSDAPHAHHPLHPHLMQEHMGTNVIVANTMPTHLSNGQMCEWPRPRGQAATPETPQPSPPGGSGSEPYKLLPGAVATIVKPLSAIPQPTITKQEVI
Rtt109 Vps75: blocks Candida albicans Rtt109/Vps75 acetyltransferase activity; purified Rtt109/Vps75, ThioGlo CoA-SH fluorescence, 4 h; inhibition, % at 34.9 µM; actives 0.16% (n = 330,000); AID 540336;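 active means inhibition of at least 50% in every replicate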
CSN deneddyl inh: inhibitors of human CSN-mediated cullin deneddylation; Purified CSN, SCF-Nedd8-OG deneddylation, fluorescence polarization; Q92905; actives 0.38% (n = 360,000); inhibition, % at 12.5 µM;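 active means pattern-corrected inhibition above about 35%, with an unprinted fluorescence ratio check between 0.5 and 1.5, limit read from the data, passing the limit was not always enough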;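 further: 0% = enzyme with substrate and 100% = substrate without enzyme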
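Schedule: reaction 90 min, room temperature / Assay system: HEK293T-derived human Csn5 enzyme / Input: Csn5 at 0.24 nM final / Measure: inhibition of Csn5 cleavage, % / Control set: substrate-only high control, full reaction low control / Technique: fluorescence polarization of the substrate / Buffer or medium: Tris/NaCl/DTT buffer, pH 7.5 / Reagent: SCFSkp2-Nedd8OG substrate at 10 nM final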
* = called active by the depositor; i = inactive; · = no result shown; ! = not confirmed by another sample.

SMILES | TPT1 inhibitor | HNF4A DNA FP | Rtt109 Vps75 | CSN deneddyl inh
CC(=O)Nc1ccc(C(=O)CS(=O)(=O)c2ccc(C)cc2)cc1 | -1 | 0 | 1 | 0
CNC(=O)c1cc(S(=O)(=O)Nc2ccc3c(c2)OCO3)ccc1C | 0 | 2 | -10 | -2
N#Cc1cnc(SCC(=O)NNC(=O)COc2cccc3ccccc23)nc1N | 51* | 13 | -3 | 1
Cc1ccc(OCC(=O)NNC(=O)CSc2ncnc3sc(C)c(C)c23)cc1 | -2 | 3 | -10 | 38*
CCOC(=O)c1c(C)oc2c1c(C(c1ccccc1)N1CCOCC1)c(O)c1ccccc12 (centres undefined) | 3 | 0 | -2 | 0
CCOC(=O)C1=C(C)NC(C)=C(C(=O)OCC)C1C(=O)OCC(=O)NCc1ccc(F)cc1 | · | 4 | -8 | 3
CN(C)c1ccc(C=c2c3ccccc3n3c2cc(-c2ccc(Cl)cc2)[n+]3C)cc1 | · | 50* | -16 | 18
Cc1cc(C)c[n+](-c2nc3ccccc3nc2C(=C=[N-])C#N)c1 | 1 | 44*! | -2 | 33
CCn1c2ccccc2c2cc(NC(=O)COC(=O)c3ccc(NC(=O)CC#N)cc3)ccc21 | 3 | -9 | -2 | 43*
Fc1ccc(C2=NN(c3ccccc3)C(c3ccco3)C2)cc1 (centres undefined) | -1 | 3 | -13 | 11
CCCN(Cc1nnc(-c2ccccc2Cl)o1)C(=O)c1oc2ccccc2c1C | -2 | 1 | 8 | -2
COCCCn1c(=O)/c(=C\c2ccccc2OC(F)F)s/c1=C(/C#N)C(N)=O | 3 | -4 | -5 | 22
O=C(C1CCOCC1)N1CCCC(N2CCN(c3cccc(C(F)(F)F)c3)CC2)C1 (centres undefined) | -1 | 3 | 52* | -3
COC(=O)c1c(NC(=O)CN2CCN(c3ncccn3)CC2)sc(C(N)=O)c1C | 3 | 2 | 20 | 2
CCCCNS(=O)(=O)c1ccc(NC(=O)Cc2ccccc2[N+](=O)[O-])cc1 | 1 | -1 | 53* | 1
COc1ccc(/C=N\NC(=O)c2ccc([N+](=O)[O-])c(C)c2)cc1COc1ccccc1C(N)=O | -5 | 11 | -3 | 35*
CCOC(=O)[C@]12CCC=C1N(Cc1ccc3c(c1)OCO3)C(=O)[C@H](CC(=O)NCC13CC4CC(CC(C4)C1)C3)C2 | · | 3 | · | 0
COC(=O)C1C2CC3c4[nH]c5cc(OC)ccc5c4CCN3CC2CC(OC(=O)CC(C)=O)C1OC (centres undefined) | · | 49* | 10 | 11
Cc1ccc(NC(=S)N(CCCN2CCCC2)Cc2cccn2Cc2ccc(Cl)cc2)cc1C | 3 | 9 | 62* | 2
COc1cccc(/C=N/N2C(=O)CSC2=S)c1O | 5 | 3 | 5 | 0
COc1cc2c3nnc(-c4ccc(F)cc4)c-3cn(Cc3cccc(F)c3)c2cc1OC | 5 | 115* | -13 | 112
OCCCc1nc2n(n1)C(c1ccccc1Cl)C=C(c1cccs1)N2 (centres undefined) | 24* | 22 | i | 3
CN(C)Cc1c(C(=O)N/N=C/c2ccncc2)nnn1-c1nonc1N | 0 | -1 | 1 | 0
Cc1cccc(C(=O)NCCNc2nc3cc(C)c(C)cc3cc2C)c1 | 2 | 60* | 0 | 6
C=CCNC(=O)c1ccc(Cn2c(=S)[nH]c3cc4c(cc3c2=O)OCO4)cc1 | 7 | 16 | 7 | 56*
SMILES | TPT1 inhibitor | HNF4A DNA FP | Rtt109 Vps75 | CSN deneddyl inh
COc1cc(Cl)c(C)cc1NC(=O)CN(C)C1CCS(=O)(=O)C1 (centres undefined) | · | 0 | -5 | -3
O=C(/C=C/c1cc[n+](CC(=O)c2ccc3cccc4c3c2CC4)cc1)c1ccc2cccc3c2c1CC3 | 49* | 178 | -2 | 113*
CN(C1CCCCC1)S(=O)(=O)c1cccc2nsnc12 | -4 | -3 | -7 | 2
C=CCn1c(CNC(=O)c2ccccc2F)nnc1SCC(=O)N1CCOCC1 | 1 | -3 | 9 | -1
CCCCCCCCCCCCCCCC(O)C[N+](C)(C)CCO (centres undefined) | · | 7 | 16 | 3
Cc1ccc(CN2C(=O)N/C(=C/c3ccc(-c4ccc(C(=O)O)cc4)o3)C2=O)cc1 | 4 | -4 | -1 | 12
O=C(Cc1ccc(Cl)cc1)Nc1ccc(NC(=O)c2ccccc2)cc1 | -2 | 6 | 0 | 9
CC(=O)Nc1ccc(S(=O)(=O)c2ccc(C)cc2)cc1 | -1 | 34* | 10 | 5
CCOC(=O)C1=C(c2ccccc2)N=c2sc(=Cc3cc(OC)c(OC)c(OC)c3)c(=O)n2C1c1cccs1 (centres undefined) | · | 0 | · | 2
Cc1nn(CC(=O)NCc2cccnc2)c(C)c1[N+](=O)[O-] | 0 | -1 | 68* | 0
O=C(C1CCOCC1)N1CCCC(N2CCN(c3cccc(Cl)c3)CC2)C1 (centres undefined) | -1 | -3 | -1 | 3
CCCS(=O)(=O)NC(=O)C1(C)CCCN(C(=O)c2ccc3ccccc3c2)C1 (centres undefined) | · | 3 | · | 1
O=C(c1cnc(Cc2c[nH]c3ccccc23)c(I)c1)N1CCN(Cc2ccccc2)CC1 | · | 1 | · | 42*
CCCc1ccc(Oc2cc(C)nc(N3CCOCC3)n2)cc1 | 1 | 3 | 5 | 94*
COc1cccc(C2c3c(C)nn(-c4ccc([N+](=O)[O-])cc4)c3N=C3C(=O)Nc4ccccc4N32)c1 (centres undefined) | 0 | 57* | 5 | 15
O=S1(=O)CC(O)C(NCc2cccnc2)C1 (centres undefined) | -1 | -1 | 65* | 1
Cc1ccc(NC(=O)CN2C(=O)NC(C)(C)C2=O)cc1S(=O)(=O)N1CCCCCC1 | · | 33* | 7 | 0
O=c1cnc2cc([N+](=O)[O-])ccc2[nH]1 | 1 | 2 | 2 | 5
CC(=O)c1ccc(N2CCN(C(=O)Cc3cccs3)CC2)cc1 | 1 | 88* | 7 | -5
Cc1ccn2cc(-c3ccc4c(c3)NC(=O)CO4)nc2c1 | 2 | 8 | 17 | 54*
CC(=O)N1CCc2c(sc(NC(=O)C3CC3)c2-c2nc3ccccc3s2)C1 | 19 | 35* | -20 | 44*
COc1ccc(/C=C2\SC(=S)N(CC3CCCO3)C2=O)cc1 (centres undefined) | 0 | -1 | 12 | 4
O=C(O)c1cccc(-n2c(/C=C/c3ccccc3)nc3ccccc3c2=O)c1 | -2 | -2 | 1 | 2
O=C1c2cc(Cl)ccc2OC2(CCNCC2)C12CC(c1ccccc1)=NO2 (centres undefined) | -1 | 5 | 3 | 1
COc1cc(S(=O)(=O)n2nc(C)cc2C)c(OC)cc1Cl | 1 | -1 | 65* | 0
Cc1ccc(NC(=O)CN(C)C(=O)C2CC(=O)N(Cc3ccccc3)C2)cc1 (centres undefined) | -3 | 1 | -1 | 0
CCc1sc(C(=O)Nc2cccc(C(C)=O)c2)cc1C | -3 | -4 | 52* | -3

From PubChem
